Legend:
PBMCs = experiment: Viability of freshly isolated PBMCs; format: cell-based, human; conditions: 72 h, data not shown
MOLM-13 cells = experiment: Apoptosis analysis Annexin-V/PI; conditions: for viable cells: separated enantiomers, after 72 h
MDM2 [1] = experiment: Western blot analysis in MOLM-13 cells; format: cell-based, human; conditions: 20 μM; 6, 12, 24 h
caspase 3 and 7 = experiment: CaspaseGlo 3/7 assay in MOLM-13 cells; format: cell-based, human; conditions: 20 μM, 24 h, relative to untreated control
primary AML blasts = experiment: Apoptosis; format: cell-based, human; conditions: 20 μM, 72 h
MDM4 = experiment: Western blot analysis in MOLM-13 cells; format: cell-based, human; conditions: 20 μM; 6, 12, 24 h
Procedure, shortened: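 MOLM-13 cells (wt p53) grown in RPMI 1640 with 10% heat-inactivated FBS, harvested in log phase. Treated with 20 µM test compound or left untreated, then lysed at 6, 12 and 24 h (1 × 10^6 cells). Equal protein run on 12% SDS-PAGE and electroblotted to PVDF. Loading checked by Ponceau S and β-actin. HRP secondaries with chemiluminescent detection.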

p53 = experiment: Western blot analysis in MOLM-13 cells; format: cell-based, human; conditions: 20 μM; 6, 12, 24 h
MDM2 [2] = biological target: MDM2 (Homo sapiens, UniProt Q00987); format: binding; conditions: SAR summary, unsubstituted indole
Chain of MDM2 (Homo sapiens, UniProt Q00987) (Q00987 1-125): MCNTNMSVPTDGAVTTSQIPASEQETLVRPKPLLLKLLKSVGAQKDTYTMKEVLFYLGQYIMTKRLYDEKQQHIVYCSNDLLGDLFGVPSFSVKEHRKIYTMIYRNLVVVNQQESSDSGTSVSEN

Compound: (+)-YH239-EE
- toxic effect on PBMCs (viability) (PBMCs): less cytotoxic than Nutlin-3
- viable cells (MOLM-13 cells): 13.7%
- MDM2 levels (MDM2 [1]): MDM2 levels raised after 12 h
- activation of caspase 3 and 7 (caspase 3 and 7): significant higher activation of caspase 3 and 7 after 24 h than (−)-YH239-EE and Nutlin-3
- response of patient samples with lower blast (<45%) counts (primary AML blasts): no response
- share of tested samples with increased induction of apoptosis (primary AML blasts; 8 primary patient samples): 2/3
- level of MDM4 (MDM4): no effect
- induction of p53 (p53): induction of p53 could be observed after 6 h

Compound: COc1ccc(C2=N[C@@H](c3ccc(Cl)cc3)[C@@H](c3ccc(Cl)cc3)N2C(=O)N2CCNC(=O)C2)c(OC(C)C)c1 [Nutlin-3, reference compound]
- toxic effect on PBMCs (viability) (PBMCs): higher toxic effect on PBMCs than (+)-YH239-EE
- apoptotic effect in words (MOLM-13 cells; 20 μM, 72 h): high induction of apoptosis

Compound: CC(=O)N(CC(C)C)C(C(=O)NCc1ccccc1)c1c[nH]c2ccccc12 (stereo not shown) [5a]
- activity (binding to MDM2) in words (MDM2 [2]): inactive

Compound: CC(=O)N(Cc1ccccc1)C(C(=O)NCc1ccccc1)c1c[nH]c2ccccc12 (stereo not shown) [5b]
- activity (binding to MDM2) in words (MDM2 [2]): inactive

Compound: CCOC(=O)c1[nH]c2cc(Cl)ccc2c1C(C(=O)NC(C)(C)C)N(C=O)Cc1ccc(Cl)cc1 (single isomer, unassigned; (-)) [(−)-YH239-EE]
- viable cells (MOLM-13 cells): 51.5%

— paper PMC3985958 (ACS Chemical Biology, 2014)
